Source: PubChem
Hits are enriched below; roughly 2.3% of the tested compounds scored in any of these assays.
PAD4 inh: inhibitors of human PAD4. 330,000 compounds, 0.41% hits. recombinant PAD4, RCA probe fluorescence polarization. inhibition, % at 6.36 µM. AID 485272;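 active = percent inhibition above a cutoff equal to the mean of all tested compounds plus 3 SD, cut at about 15% in these data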
GSTO1 counter: GSTO1 inhibition, counter-screen for RBBP9 inhibitors; P78417; inhibition, % at 5.96 µM; AID 1974; 300,000 compounds, 1.1% hits; recombinant GSTO1, activity-based probe fluorescence polarization;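 active = inhibition above the campaign mean inhibition plus 3 SD, cut at about 35% in these data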
RBBP9 inhibitor: inhibitors of human serine hydrolase RBBP9. O75884. recombinant RBBP9, FP-Rh probe fluorescence polarization. inhibition, % at 7.94 µM. 220,000 compounds, 0.2% hits. AID 1515;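 active = inhibition above the campaign mean of all tested compounds plus 3 SD, cut at about 14% in these data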
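Assay system: recombinant human RBBP9; Reagent: Serine-hydrolase probe FP-Rh, 375 nM pre-mixing; Doses: 7.94 µM single dose, 0.794% DMSO; Incubation: 30 min then 45 min, 25 °C; Detection: fluorescence polarization (mP), excitation 525 nm, emission 598 nm; Evaluation: percent inhibition from mP, scaled between DMSO and no-protein wells.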
PRMT1 FP inh: inhibitors of human PRMT1. recombinant PRMT1, activity-based probe fluorescence polarization. inhibition, % at 2.79 µM. 370,000 compounds, 1.3% hits;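 active = inhibition above about 21% made by adding two undisclosed values, limit read from the data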
Target sequence (Q99873 whole entry, looked up): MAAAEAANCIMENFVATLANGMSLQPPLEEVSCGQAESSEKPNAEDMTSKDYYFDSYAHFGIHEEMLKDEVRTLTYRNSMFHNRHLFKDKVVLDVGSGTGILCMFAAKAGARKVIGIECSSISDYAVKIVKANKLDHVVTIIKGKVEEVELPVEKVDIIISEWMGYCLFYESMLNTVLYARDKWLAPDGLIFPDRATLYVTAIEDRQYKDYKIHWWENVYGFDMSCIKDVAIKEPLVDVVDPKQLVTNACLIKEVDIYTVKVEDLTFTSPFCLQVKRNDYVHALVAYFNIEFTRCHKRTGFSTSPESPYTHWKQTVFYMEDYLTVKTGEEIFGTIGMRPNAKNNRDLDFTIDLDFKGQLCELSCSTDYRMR
PME-1 inh: PME-1 (human) inhibition; inhibition, % at 5.9 µM; 320,000 compounds, 0.53% hits; AID 2130; recombinant PME-1, FP-Rh probe fluorescence polarization; Q9Y570;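 active = inhibition above the campaign mean of all compounds plus 3 SD, cut at about 26% in these data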;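 note: competitive labeling of PME-1 active site by serine hydrolase directed probe; inhibitors block probe labeling so polarization falls and inhibition rises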
Target sequence (Q9Y570 whole entry, looked up): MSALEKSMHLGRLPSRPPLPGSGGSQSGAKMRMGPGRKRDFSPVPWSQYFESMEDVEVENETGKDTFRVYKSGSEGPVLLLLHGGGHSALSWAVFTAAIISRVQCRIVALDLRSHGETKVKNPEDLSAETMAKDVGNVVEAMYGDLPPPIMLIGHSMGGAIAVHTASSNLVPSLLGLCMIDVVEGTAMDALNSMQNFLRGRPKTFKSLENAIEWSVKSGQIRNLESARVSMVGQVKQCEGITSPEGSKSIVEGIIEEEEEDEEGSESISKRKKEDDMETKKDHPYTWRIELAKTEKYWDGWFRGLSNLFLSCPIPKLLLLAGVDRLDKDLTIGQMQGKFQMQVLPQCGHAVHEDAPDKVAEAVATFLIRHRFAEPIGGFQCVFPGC
Fam108B counter: Fam108B inhibition, counter-screen for RBBP9 inhibitors. recombinant Fam108B, FP-Rh probe fluorescence polarization. inhibition, % at 9.51 µM. 300,000 compounds, 0.33% hits;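 active = inhibition above the screen mean inhibition plus 3 SD, computed separately per campaign, cut at about 18% in these data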;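 note: inhibitors lower polarization as less probe binds the enzyme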
Large screens that a line does not name were inactive.

COc1cc(-n2nc(C)c3c2OC(N)=C(C#N)C3c2ccccc2)c(Cl)c(Br)c1O (centres undefined)	PAD4 inh 26
CC1(C)CC(O)CC(C)(C)N1CC(O)COCCOc1ccc(Br)cc1 (centres undefined)	GSTO1 counter 35
O=C(N/N=C/c1c(O)ccc2ccccc12)C(=O)N1CCCC1	none (no result: PAD4 inh, GSTO1 counter, RBBP9 inhibitor, PME-1 inh, Fam108B counter)
CCOc1cccc(/C=C/c2ccc3cccc(O)c3n2)c1O	PME-1 inh 35.8 (no result: RBBP9 inhibitor)
O=C(O)c1cccc(N/N=C/c2cc(Br)cc(Br)c2O)c1	PME-1 inh 58
CN(C)CCN(C(=O)c1ccc(S(=O)(=O)N(C)C)cc1)c1nc2cc3c(cc2s1)OCCO3	none
COc1ccc(C2c3sc(=O)[nH]c3SC3C4CCC(C4)C23)cc1OC (centres undefined)	none
COc1ccc(/C=N/Nc2snc(SC)c2C#N)cc1OC	PME-1 inh 40
O=[N+]([O-])c1cccc(C2Nc3cccc4cccc(c34)N2)c1	Fam108B counter 21
CSc1ccccc1NC(=O)C1CCN(S(C)(=O)=O)CC1	GSTO1 counter 35.3 (no result: RBBP9 inhibitor)
Brc1ccc(C2Nc3cccc4cccc(c34)N2)cc1	none (no result: PAD4 inh, GSTO1 counter, RBBP9 inhibitor, PME-1 inh, Fam108B counter)
Cc1nc(Cl)c(C(=O)NCc2ccccc2)c(C)c1Cl	none
CCOC(=O)c1ccc(Nc2nc(N)c3cc(OC)c(OC)cc3n2)cc1	PME-1 inh 27 (no result: RBBP9 inhibitor, PRMT1 FP inh)
NC(=O)c1c(NC(NC(=O)c2ccco2)C(=O)c2ccc(Cl)cc2)sc2c1CCCC2 (centres undefined)	PRMT1 FP inh 24
COc1cc(/C=N/NC(=O)C(Cc2c[nH]c3ccccc23)NC(=O)OCc2ccccc2)cc([N+](=O)[O-])c1O (centres undefined)	PME-1 inh 29
S=c1[nH]c(-c2ccccc2)cn1/N=C/c1cccc2ccccc12	PME-1 inh 28
Cc1cccc2c1-c1sc(C(=O)Nc3cccc([N+](=O)[O-])c3C)cc1CO2	none
CC1(C)CC(=O)C2=C(C1)N1C(=C(C#N)C2c2ccc(Cl)cc2)N=C(N)c2ccccc21 (centres undefined)	PME-1 inh 31.3
CCCOc1ccc([C@@H]2C3CN(C(=O)OCC)CC=C3C(C#N)=C(N)C2(C#N)C#N)cc1OC (some centres undefined)	PME-1 inh 48 (no result: PRMT1 FP inh)
O=C(NCCN1CCOCC1)c1cc(Cl)ccc1Cl	none (no result: PAD4 inh, GSTO1 counter, RBBP9 inhibitor, PME-1 inh, Fam108B counter)
N#Cc1c(NC(NC(=O)c2ccco2)C(=O)c2ccccc2)sc2c1CCCC2 (centres undefined)	PRMT1 FP inh 23
O=C(N/N=C/c1cc(Cl)cc(Cl)c1O)c1ccncc1	PRMT1 FP inh 24
Cc1cc(NC(=O)Nc2cccc(C(F)(F)F)c2)n(C)n1	none
CCN(CC(=O)Nc1ccc(NC(C)=O)cc1)C(=O)/C=C/c1ccc(C)o1	PRMT1 FP inh 23.6 (no result: GSTO1 counter, RBBP9 inhibitor, Fam108B counter)
O=c1oc2cc(O)ccc2c2ccccc12	none
O=C(c1sc2ccccc2c1Cl)N1CCN(c2ncccn2)CC1	PME-1 inh 28
COCCN(C(=O)CSc1nnc(C)n1Cc1ccccc1)c1c(N)n(Cc2ccccc2)c(=O)[nH]c1=O	none (no result: PRMT1 FP inh)
N=C1/C(=C\c2ccc(-c3cc(Cl)cc(Cl)c3)o2)C(=O)N=C2SC=C(c3ccccc3)N12	none
O=C1CC(c2ccco2)Cc2nc(N3CCc4ccccc4C3)ncc21 (centres undefined)	none
CC(=O)n1cc(N(C(=O)CCl)c2ccc(C)cc2)c2ccccc21	GSTO1 counter 70
CCC(c1nnc(SCC(=O)Nc2cc(C)on2)o1)N(C)C (centres undefined)	none (no result: GSTO1 counter, RBBP9 inhibitor, Fam108B counter)
CCN(CC)c1ccc(N)cc1	none (no result: GSTO1 counter, RBBP9 inhibitor, PRMT1 FP inh, Fam108B counter)
O=C(Nc1ccc(OCc2ccccc2)cc1)Nc1cccnc1	none (no result: RBBP9 inhibitor)
COc1ccccc1/C=C(/CC(=O)NCc1ccc(F)cc1)c1nc2ccccc2s1	none
CCOC(=O)c1c(CC(C)C)csc1NC(=O)C(C)C	none
O=c1[nH]c2ccc(Cl)cc2c(O)c1-c1ccccc1	none
OCCN1CCN(C(=S)c2ccc(Br)cc2)CC1	PRMT1 FP inh 22
Cc1cccc(Nc2n[nH]c(=S)s2)c1C	PRMT1 FP inh 24
COc1cc(C2Nc3cccc4cccc(c34)N2)ccc1OC(C)=O	GSTO1 counter 53.5, Fam108B counter 22.1 (no result: PRMT1 FP inh)
COc1ccc(NC(=O)CSc2ncnc3sc(C)cc23)cc1	none (no result: RBBP9 inhibitor)
Cn1ccc2c(-c3ccc(F)nc3)cc3c(c21)C1CCC3C1 (centres undefined)	PRMT1 FP inh 22.8 (no result: PAD4 inh, GSTO1 counter, RBBP9 inhibitor, PME-1 inh, Fam108B counter)
Cc1ccc(C(=O)N/N=C/c2ccc(-c3ccccc3[N+](=O)[O-])o2)cn1	GSTO1 counter 37
COCCCN(C(=O)CSc1nc2ccccc2c(=O)n1C)c1c(N)n(Cc2ccccc2)c(=O)[nH]c1=O	PRMT1 FP inh 23 (no result: PAD4 inh, GSTO1 counter, RBBP9 inhibitor, PME-1 inh, Fam108B counter)
O=C1CS/C(=N/N=C/c2ccncc2)N1	none
COC(=O)CCC(=O)OC1(C)C(=O)C2=CN(CCc3c[nH]c4ccccc34)C(c3ccc(OC)cc3)=CC2=C(Br)C1=O (centres undefined)	none (no result: RBBP9 inhibitor, PRMT1 FP inh)
O=C(NCCN1CCOCC1)c1ccc(CSCc2cccc(Cl)c2)o1	none
CCC1CCc2c(sc(NC(=O)c3cnccn3)c2C(N)=O)C1 (centres undefined)	PRMT1 FP inh 24 (no result: RBBP9 inhibitor)
OC(COc1ccc(CNCCc2ccc(C(F)(F)F)cc2)cc1)CN1CCCCC1 (centres undefined)	none
O=C(C[C@H]1C[C@H](C(=O)N2CCOCC2)[C@@]2(CCC3CCCC3)c3[nH]c4cc(-c5ccco5)ccc4c3CCN2C1=O)NCc1ccco1	PRMT1 FP inh 22 (no result: GSTO1 counter, RBBP9 inhibitor, PME-1 inh, Fam108B counter)
Cc1sc2ncnc(OCC(=O)N3CCN(S(=O)(=O)c4ccc(Cl)cc4)CC3)c2c1C	PME-1 inh 40.3
COc1ccc(-c2nc(CCl)cs2)cc1OC	none
O=C(CCN1CCCCC1)c1ccc2c(c1)OCCO2	PRMT1 FP inh 24
Cc1ccc(-n2nnnc2SCC(=O)Nc2cccc(NC(=O)c3ccco3)c2)cc1C	none
CC(C)(C)NC(=O)C[C@H]1C[C@H](C(=O)N2CCCCC2)[C@@]2(CCc3ccccc3)c3[nH]c4cc(-c5ccco5)ccc4c3CCN2C1=O	PRMT1 FP inh 24 (no result: GSTO1 counter, RBBP9 inhibitor, PME-1 inh, Fam108B counter)
CCOC(=O)C1=C(CSc2nc(CC)c(C)cc2C#N)OC(N)=C(C#N)C1c1ccc(OC)cc1 (centres undefined)	PRMT1 FP inh 21.2
O=C(N/N=C/c1ccccn1)c1cccs1	none
O=c1c2ccccc2nc(N/N=C/c2c(O)ccc3ccccc23)n1O	PME-1 inh 34
Cc1[nH]n(-c2ccccc2)c(=O)c1-c1ccccc1	none
COc1cccc(C(=O)C2CCCN(Cc3cn(CC(N)=O)c4ccccc34)C2)c1 (centres undefined)	none
CCCCN1C(=S)NC[C@@H]1c1ccccc1	none
COc1ccc(C(=O)CN2CCN(c3ccc(Cl)cc3)CC2)cc1OC	none (no result: RBBP9 inhibitor)
CC(=O)N1CCc2[nH]c3ccccc3c2C1	none
COc1ccc2oc(C(=O)OCC(=O)N3CCN(S(=O)(=O)c4ccc(C)cc4)CC3)c(C)c2c1	PME-1 inh 30.9 (no result: RBBP9 inhibitor)
